For data set [1], the target named is Pyruvate dehydrogenase kinase (Homo sapiens, UniProt Q15119+Q15120+Q16654+Q15118). The data set can be described thus: […] inhibion of pyruvate dehydrogenase kinase, increased oxidation of lactate. It counts as functional. An outline of the steps: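 Human fibroblasts, modified Ofenstein assay: conversion of [14C]lactate to 14CO2, taken as activation of the PDH complex. EC50 in μM ± standard error.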

Data set [2] deals with pyruvate dehydrogenase kinase (Sus scrofa). The data set can be described thus: In vitro inhibitory activity against Pyruvate dehydrogenase kinase by primary enzymatic assay.
Data set [3] addresses T1, Pyruvate dehydrogenase kinase (Rattus norvegicus) (UniProt Q63065+A6IPZ9+Q64536+O54937). In words: In vivo inhibition of pyruvate dehydrogenase kinase, reduced lactate level in normal 24 hr r fasted rats at 300 umol/kg oral dose; Not active. In kind it is functional, organism-based.
Data set [4] is described as follows: The maximum concentration of compound was measured at the dose of 30 umol/kg. More on the design: dose 30 umol/kg. In kind it is ADME, organism-based. The note with it: rat, in vivo. The gist of the method:
(§1)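 Oral dosing at 30, 100 and 300 μmol/kg. Blood plasma concentrations followed to give peak concentration and estimated half-life.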

The target of data set [5] is T1, Pyruvate dehydrogenase kinase (Rattus norvegicus). The data set can be described thus: In vivo inhibition of pyruvate dehydrogenase kinase, reduced lactate level in normal 24 hr r fasted rats at 30 umol/kg oral dose. It counts as functional, organism-based. More on the design: scale not given: the % may be the effect or the level left.
The nature of data set [6]: The biological half life the compound was measured at the dose of 30 umol/kg. It counts as ADME, organism-based. To be noted: rat, in vivo. The gist of the method: as §1
Data set [7] has as its target T1, Pyruvate dehydrogenase kinase (Rattus norvegicus). The data set can be described thus: In vivo inhibition of pyruvate dehydrogenase kinase, reduced lactate level in normal 24 hr r fasted rats at 100 uMmol/kg oral dose. In kind it is functional, organism-based. Also on record: dose or concentration left out as unconfirmed.
Data set [8] shares this target. The data set can be described thus: In vivo inhibition of pyruvate dehydrogenase kinase, reduced lactate level in normal 24 hr r fasted rats at 10 umol/kg oral dose. It counts as functional, organism-based. More on the design: scale not given: the % may be the effect or the level left.
The nature of data set [9]: The area under the curve of compound was measured at the dose of 30 umol/kg. It counts as ADME, organism-based. To be noted: rat, in vivo. The gist of the method:
as §1

A short description of data set [10]: The time to reach maximum concentration of compound was measured at the dose of 30 umol/kg. The note with it: rat, in vivo. It counts as ADME, organism-based. The gist of the method:
as §1

In data set [11] the target is T1, Pyruvate dehydrogenase kinase (Rattus norvegicus). The data set can be described thus: In vivo inhibition of pyruvate dehydrogenase kinase, reduced lactate level in normal 24 hr r fasted rats at 1 umol/kg oral dose. In kind it is functional, organism-based. Also on record: scale not given: the % may be the effect or the level left.
Data set [12] has the same target. In words: In vivo inhibition of pyruvate dehydrogenase kinase, reduced lactate level in normal 24 hr r fasted rats at 3 umol/kg oral dose. It counts as functional, organism-based. More on the design: scale not given: the % may be the effect or the level left.
Data set [13] in a line: The maximum concentration of compound was measured at the dose of 100 umol/kg. In kind it is ADME, organism-based. More on the design: dose 100 umol/kg. To be noted: rat, in vivo. The gist of the method:
as §1

Data set [14] deals with T1, Pyruvate dehydrogenase kinase (Rattus norvegicus). The data set can be described thus: In vivo inhibition of pyruvate dehydrogenase kinase, reduced lactate level in normal 24 hr r fasted rats at 100 umol/kg oral dose. In kind it is functional, organism-based. More on the design: scale not given: the % may be the effect or the level left.
Data set [15] can be described thus: The area under the curve of compound was measured at the dose of 100 umol/kg. It counts as ADME, organism-based. To be noted: rat, in vivo. An outline of the steps: as §1
Data set [16] in a line: The time to reach maximum concentration of compound was measured at the dose of 100 umol/kg. To be noted: rat, in vivo. It counts as ADME, organism-based. An outline of the steps:
as §1

Data set [17] is described as follows: The biological half life the compound was measured at the dose of 100 umol/kg. In kind it is ADME, organism-based. The note with it: rat, in vivo. An outline of the steps:
as §1

A short description of data set [18]: The time to reach maximum concentration of compound was measured at the dose of 300 umol/kg. To be noted: rat, in vivo. In kind it is ADME, organism-based. The gist of the method: as §1
Data set [19] can be described thus: The area under the curve of compound was measured at the dose of 300 umol/kg. It counts as ADME, organism-based. To be noted: rat, in vivo. An outline of the steps: as §1
The nature of data set [20]: The maximum concentration of compound was measured at the dose of 300 umol/kg. It counts as ADME, organism-based. To be noted: rat, in vivo. More on the design: dose 300 umol/kg. The gist of the method:
as §1

Data set [21] deals with T1, Pyruvate dehydrogenase kinase (Rattus norvegicus). The data set can be described thus: In vivo inhibition of pyruvate dehydrogenase kinase, reduced lactate level in normal 24 hr r fasted rats at 300 umol/kg oral dose. It counts as functional, organism-based. Also on record: scale not given: the % may be the effect or the level left.
The target is the same in data set [22]. The data set can be described thus: In vivo inhibition of pyruvate dehydrogenase kinase, reduced lactate level in normal 24 hr r fasted rats at 1 mmol/kg oral dose. It counts as functional, organism-based. More on the design: scale not given: the % may be the effect or the level left.

Activity calls are given as the source filed them. The calls are words filed in the database; no cut-off is given here.

`C[C@@](O)(C(=O)Nc1ccccc1Cl)C(F)(F)F` had a half-maximal effective concentration (EC50) in data set [1] of 5400 nM. For the same molecule, the 50% inhibitory concentration (IC50) in data set [2] is 300 nM. For the same molecule, in [3], the Control entry is “inactive”.
Molecule `C[C@@H]1CN(C(=O)[C@@](C)(O)C(F)(F)F)CCN1C(=O)c1ccc(C#N)cc1` yielded an EC50 in data set [1] of 250 nM. In [4], this molecule came in with a peak concentration (Cmax) of 23.8 µM. The same molecule came in with an IC50 in data set [2] of 79 nM. Further, the Control in data set [5] came to 60%; in [7], 67%; in data set [8], 90%. In data set [6], this molecule gave a half-life of 3 h. The molecule further displayed an AUC in [9] of 196 µM·h. Moreover, the Tmax in [10] was 1.25 h.
`COC(=O)c1ccc(NC(=O)[C@@](C)(O)C(F)(F)F)c(Cl)c1` came in with a concentration for half-maximal inhibition (IC50) in data set [2] of 120 nM.
Still for that read-out and setting: under `C[C@](O)(C(=O)Nc1ccccc1Cl)C(F)(F)F` stands 9800 nM.
`C[C@@](O)(C(=O)Nc1ccc(C(=O)N2CCCCC2)cc1Cl)C(F)(F)F`: the EC50 in data set [1] is 590 nM. Besides, the half-inhibitory concentration (IC50) in data set [2] stood at 1500 nM. Besides, the Control entry in data set [3] is “inactive”.
As to `C[C@@H]1CN(C(=O)[C@@](C)(O)C(F)(F)F)[C@@H](C)CN1C(=O)c1ccc(C#N)cc1`, the concentration for a half-maximal effect (EC50) in data set [1] came to 57 nM. In addition, the Control stood at 87% in data set [11], 74% in data set [8] and 90% in [12]. This molecule also came in with a half-maximal inhibitory concentration (IC50) in [2] of 16.5 nM.
`C[C@@](O)(C(=O)Nc1ccc(S(=O)(=O)N2CCCCC2)cc1)C(F)(F)F` gave a half-maximal inhibitory concentration (IC50) in [2] of 9300 nM.
For the molecule `C[C@@](O)(C(=O)Nc1ccc(C(=O)O)cc1Cl)C(F)(F)F`, in data set [1], the 50% effective concentration (EC50) is 1400 nM. In [13], this molecule gave a Cmax of 87.3 µM. The Control was found to be 70% in data set [14] and 98% in [5]. Moreover, in [2], the 50% inhibitory concentration (IC50) came out at 90 nM. This molecule also returned an AUC in [15] of 143 µM·h. Also, the Tmax in data set [16] worked out at 0.5 h. For the same molecule, the half-life in data set [17] was 4.6 h.
The molecule `C[C@@H]1CN(C(=O)[C@@](C)(O)C(F)(F)F)[C@@H](C)CN1Cc1ccccc1` yielded a 50% inhibitory concentration (IC50) in data set [2] of 82 nM.
Still for that read-out and setting: under `C[C@@](O)(C(=O)Nc1ccc(C(=O)c2ccccc2)cc1Cl)C(F)(F)F` stands 110 nM; under `C[C@](O)(C(=O)NC1CCCCC1)C(F)(F)F`, 200000 nM.
As for `C[C@@](O)(C(=O)Nc1ccc(S(=O)(=O)F)cc1Cl)C(F)(F)F`, the concentration for half-maximal inhibition (IC50) in [2] was 77 nM.
As to `CC(O)(C(=O)Nc1ccc(C(=O)c2ccccc2)cc1)C(F)(F)F` (single isomer, unassigned), the Control result in data set [3] was “inactive”.
`C[C@@](O)(C(=O)N1CCN(C(=O)c2ccc(C#N)cc2)CC1)C(F)(F)F` returned a concentration for half-maximal inhibition (IC50) in [2] of 6700 nM.
The same measure, in the same setting: under `C[C@@](O)(C(=O)Nc1ccccc1)C(F)(F)F` stands 35000 nM.
For `C[C@@](O)(C(=O)Nc1ccc(S(=O)(=O)N2CCNCC2)cc1Cl)C(F)(F)F`, the concentration giving a half-maximal response (EC50) in data set [1] was 17000 nM. The time to peak (Tmax) in data set [18] was determined as 6 h. Moreover, the IC50 in [2] worked out at 55 nM. For the same molecule, in data set [19], the area under the curve (AUC) worked out at 670 µM·h. In data set [20], this molecule came in with a peak concentration (Cmax) of 53.8 µM. In data set [21], this molecule gave a Control of 72%.
Molecule `C[C@@](O)(C(=O)NC1CCCCC1)C(F)(F)F` came in with an IC50 in data set [2] of 6200 nM.
As to `C[C@@H]1CN(C(=O)[C@@](C)(O)C(F)(F)F)CCN1C(=O)OCc1ccccc1`, the IC50 in data set [2] is 21 nM.
Turning to `O=C([O-])C(Cl)Cl.[Na+]`, in data set [22], the Control amounted to 70%.

By EC50 is commonly meant the concentration giving half of the maximal effect. For orientation: IC50 means the concentration at which inhibition is half-maximal. The term Cmax denotes the peak of the concentration-time curve. A word on the half-life: it is how long it takes for the measured level to halve. A word on the AUC: it is concentration integrated over time. For orientation: Tmax means the time from dosing to the highest level.

Values taken from ChEMBL document CHEMBL1132309, “(R)-3,3,3-Trifluoro-2-hydroxy-2-methylpropionamides are orally active inhibitors of pyruvate dehydrogenase kinase” (J Med Chem, 1999).
